Results from ChEMBL document CHEMBL4414566, “Cytotoxicity and Anti-inflammatory Properties of Apigenin-Derived Isolaxifolin” (J Nat Prod, 2019).
Calls of active or inactive are those of the source. The rule behind the calls is not given here.

Legend:
RAW264.7 [1] = test: Antiinflammatory activity in mouse RAW264.7 cells assessed as inhibition LPS-induced NO production at 254.8 uM measured after 24 hrs by griess reagent based assay; assay type: functional, cell-based
Procedure, shortened: (§1)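 Murine RAW 264.7 macrophages, 1 × 10^5/well, 4 h settling, then LPS (1.0 μg/mL) for 24 h. Medium was swapped for test solutions (0.8–3.1 μM or 2.3–9.2 μM), or DXM 254.8 μM as positive control, for another 24 h. Secreted NO was measured by Griess assay; TNF-α and IL-6 by ELISA. Run in triplicate, mean ± SD.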

MDA-MB-231 [2] = test: Antiproliferative activity against human MDA-MB-231 cells assessed as viable cells at 40 uM incubated for 48 hrs by trypan blue dye exclusion test relative to control; assay type: functional; settings: MDA-MB-231, 48 h, read-out: Activity
RAW264.7 [3] = test: Antiinflammatory activity in mouse RAW264.7 cells assessed as reduction in LPS-induced IL6 production preincubated with LPS for 24 hrs followed by compound addition and measured after 24 hrs by ELISA; assay type: functional, cell-based; procedure, shortened: as §1
RAW264.7 [4] = test: Antiinflammatory activity in mouse RAW264.7 cells assessed as reduction in LPS-induced TNFalpha production preincubated with LPS for 24 hrs followed by compound addition and measured after 24 hrs by ELISA; assay type: functional, cell-based; procedure, shortened: as §1
RAW264.7 [5] = test: Antiinflammatory activity in mouse RAW264.7 cells assessed as inhibition of LPS-induced NO production measured after 24 hrs by griess reagent based assay; assay type: functional, cell-based; procedure, shortened: as §1
[6] = Cytotoxicity against mouse RAW264.7 cells assessed as reduction in cell viability incubated for 24 hrs by MTT assay; assay type: cell-based; settings: read-out: MNCC
Procedure, shortened: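 MTT viability assay: RAW 264.7 cells seeded at 2.5 × 10^4 cells/well, cultured 12 h, then given five concentrations from serial dilution (up to 6.2 or 9.2 μM; final DMSO <1%) for 24 h. Viability was calculated relative to untreated blank control; n = 3, mean ± SD.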

MDA-MB-231 [7] = test: Induction of mitochondrial membrane potential loss in human MDA-MB-231 cells incubated for 48 hrs by JC1 staining based flow cytometric analysis; assay type: functional, cell-based
Procedure, shortened: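 MDA-MB-231 cells in DMEM/10% FBS exposed 48 h to 0, 8.6, 12.4 or 17.3 μM. Harvested cells stained with JC-1 for 15 min in the dark, then analysed by flow cytometry. Excitation 488 nm; green emission read at 525 nm, red at 590 nm. Output given as percent green-to-red fluorescence intensity ratio. Triplicate, mean ± SD.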

MDA-MB-231 [8] = test: Induction of apoptosis in human MDA-MB-231 cells assessed as increase in nuclear chromatin condensation incubated for 48 hrs by Hoechst 33258 staining based fluorescence microscopic method; assay type: functional, cell-based
Procedure, shortened: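 MDA-MB-231 cells were grown 24 h and treated with 8.6, 12.4 or 17.3 μM for 48 h. They were then fixed 10 min, washed three times in PBS and stained 5 min with Hoechst 33258. Nuclear condensation was imaged by fluorescence microscopy (excitation 350 nm, emission 460 nm).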

L02 = test: Cytotoxicity against human LO2 cells assessed as reduction in cell viability at 23.1 to 185 uM incubated for 48 hrs by methylene blue assay; assay type: cell-based; settings: l02, 48 h
Procedure, shortened: (§2)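 MDA-MB-231, MCF-7, HepG2 and LNCaP cells were grown in DMEM; HCT-116 and LO-2 in RPMI-1640; all with 10% FBS at 37 °C, 5% CO2. Cells seeded at 1.5 × 10^5 cells/mL and incubated overnight (~12 h), then exposed to 6.2–30.9 μM or 23.1–185.0 μM (final DMSO <0.1%) for 48 h. Read by methylene blue staining; viability = Abs treated/Abs untreated × 100%, triplicate.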

MCF7 [9] = test: Antiproliferative activity against human MCF7 cells assessed as cell viability at 188.7 uM incubated for 48 hrs by methylene blue assay relative to control; assay type: functional; settings: MCF7, 48 h, read-out: Activity
RAW264.7 [10] = test: Antiinflammatory activity against LPS-activated mouse RAW264.7 cells assessed as reduction in TNFalpha mRNA expression preincubated with LPS for 24 hrs followed by compound addition and measured after 24 hrs by qRT-PCR analysis; assay type: functional, cell-based
Procedure, shortened: (§3)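 RAW 264.7 cells (DMEM, 10% FBS, 37 °C, 5% CO2) seeded at 1 × 10^5/well and held 4 h. LPS 1.0 μg/mL was added for 24 h, then medium was replaced with test agent (0.8, 1.6, 3.1 μM or 2.3, 4.6, 9.2 μM) for 24 h. TNF-α and IL-6 transcripts were quantified by real-time qPCR against GAPDH. Triplicates, mean ± SD.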

RAW264.7 [11] = test: Antiinflammatory activity against LPS-activated mouse RAW264.7 cells assessed as reduction in IL6 mRNA expression preincubated with LPS for 24 hrs followed by compound addition and measured after 24 hrs by qRT-PCR analysis; assay type: functional, cell-based; procedure, shortened: as §3
MDA-MB-231 [12] = test: Antiproliferative activity against human MDA-MB-231 cells assessed as reduction in cell viability at 46.3 uM incubated for 48 hrs by methylene blue assay; assay type: functional; procedure, shortened: as §2
MCF7 [13] = test: Antiproliferative activity against human MCF7 cells assessed as reduction in cell viability at 46.3 uM incubated for 48 hrs by methylene blue assay relative to control; assay type: functional; procedure, shortened: as §2
HepG2 = test: Antiproliferative activity against human HepG2 cells reduction in cell viability at 46.3 uM incubated for 48 hrs by methylene blue assay relative to control; assay type: functional; procedure, shortened: as §2
LNCaP = test: Antiproliferative activity against human LNCAP cells assessed as reduction in cell viability at 46.3 uM incubated for 48 hrs by methylene blue assay relative to control; assay type: functional; procedure, shortened: as §2
HCT-116 = test: Antiproliferative activity against human HCT116 cells assessed as reduction in cell viability at 46.3 uM incubated for 48 hrs by methylene blue assay relative to control; assay type: functional; procedure, shortened: as §2
MDA-MB-231 [14] = test: Induction of cell cycle arrest in human MDA-MB-231 cells assessed as increase in accumulation of cells at G0/G1 phase incubated for 48 hrs by PI/RNase staining based flow cytometric analysis; assay type: functional
Procedure, shortened: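 Cells grown 24 h in DMEM/10% FBS at 37 °C, 5% CO2, then exposed 48 h to 8.6, 12.4 or 17.3 μM. Pelleted, fixed in 75% ethanol at −20 °C overnight, stained with PI-containing RNase 15 min in the dark at ambient temperature. About 10 000 cells per well analysed by flow cytometry. Triplicate, mean ± SD.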

RAW264.7 [15] = test: Inhibition of nitric oxide production in mouse RAW264.7 cells measured after 24 hrs by griess reagent based assay; assay type: functional, cell-based

Structure (SMILES)	inhibition (RAW264.7 [1])	viability at 40 µM (MDA-MB-231 [2]) [%]	Activity (RAW264.7 [3])	Activity (RAW264.7 [4])	inhibition (RAW264.7 [5])	MNTC at 24 h [6] [µM]	Activity (MDA-MB-231 [7])	Activity (MDA-MB-231 [8])	Activity (L02)	viability at 188.7 µM (MCF7 [9]) [%]	Activity (RAW264.7 [10])	Activity (RAW264.7 [11])	Activity (MDA-MB-231 [12])	Activity (MCF7 [13])	Activity (HepG2)	Activity (LNCaP)	Activity (HCT-116)	Activity (MDA-MB-231 [14])	inhibition (RAW264.7 [15])
C[C@@H]1C[C@H]2[C@@H]3CCC4=CC(=O)C=C[C@]4(C)[C@@]3(F)[C@@H](O)C[C@]2(C)[C@@]1(O)C(=O)CO	Active	–	–	–	–	–	–	–	–	–	–	–	–	–	–	–	–	–	–
O=c1cc(-c2ccc(O)cc2)oc2cc(O)cc(O)c12 [APIGENIN]	–	45	Dose-dependent effect	Dose-dependent effect	Dose-dependent effect	9.2	Active	Dose-dependent effect	Non-Toxic	20	Dose-dependent effect	Dose-dependent effect	<=50%	<=50%	<=50%	<=50%	<=50%	Active	Dose-dependent effect
